Here are results for 6 compounds from ChEMBL document CHEMBL2424551, “Synthesis, in vitro evaluation and molecular modelling of naphthalimide analogue as anticancer agents” (2013).

What all share (format): functional
One assay concerns MOLT-4. Briefly: Growth inhibition of human MOLT4 cells at 10 uM after 48 hrs by SRB assay. Particulars: MOLT-4, 48 h, read-out: GI. In outline:
(§1)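 Cells grown in RPMI 1640 with 5% FBS and 2 mM L-glutamine, plated at 5000–40,000 cells/well by doubling time and preincubated 24 h (37 °C, 5% CO2); a time-zero plate is TCA-fixed. Single dose added, then 48 h incubation. Fixed with cold TCA, stained with 0.4% SRB, dye solubilized in 10 mM Tris base, absorbance at 515 nm; percent growth vs time-zero and untreated control.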
A general note: Sulforhodamine B stains cellular protein and so reports cell mass.

The test system of a further assay is SR. Briefly: Growth inhibition of human SR cells at 10 uM after 48 hrs by SRB assay. The conditions noted are these: read-out: GI. In outline: (§2)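 NCI 60-cell-line screen with a single 10 µM dose. Cells are grown in RPMI 1640 with 5% FBS and 2 mM L-glutamine, plated at 5000–40,000 cells/well according to doubling time, and preincubated 24 h at 37 °C, 5% CO2; time-zero plates are TCA-fixed at that point. Drug exposure is 48 h. Adherent cells are fixed with cold TCA, stained with 0.4% SRB in 1% acetic acid and read at 515 nm. Percent growth is calculated relative to time-zero and untreated controls and reported as GI%.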

In another assay the test system is HT-29. The assay is described as follows: Growth inhibition of human HT-29 cells at 10 uM after 48 hrs by SRB assay. The conditions noted are these: HT-29, 48 h, read-out: GI. The method in brief: as §1
A further assay has as its system Hs-578T. The assay is described as follows: Growth inhibition of human Hs578T cells at 10 uM after 48 hrs by SRB assay. Particulars: read-out: GI. The method in brief: as §1
The subject of the next assay is COLO 205. The assay is described as follows: Growth inhibition of human COLO205 cells at 10 uM after 48 hrs by SRB assay. The conditions noted are these: COLO 205, 48 h, read-out: GI. In outline: as §1
Another assay has as its system MCF7. Briefly: Growth inhibition of human MCF7 cells at 10 uM after 48 hrs by SRB assay. The conditions noted are these: MCF7, 48 h, read-out: GI. In outline: as §1
A further assay deals with OVCAR-3. The assay is described as follows: Growth inhibition of human OVCAR3 cells at 10 uM after 48 hrs by SRB assay. Particulars: OVCAR-3, 48 h, read-out: GI. The method in brief:
as §1

Another assay has as its system A498. Briefly: Growth inhibition of human A498 cells at 10 uM after 48 hrs by SRB assay. Particulars: A498, 48 h, read-out: GI. The method in brief:
as §1

The subject of a further assay is IGROV-1. Briefly: Growth inhibition of human IGROV1 cells at 10 uM after 48 hrs by SRB assay. The conditions noted are these: IGROV-1, 48 h, read-out: GI. In outline:
as §1

A further assay deals with Malme-3M. The assay is described as follows: Growth inhibition of human MALME-3M cells at 10 uM after 48 hrs by SRB assay. The conditions noted are these: read-out: GI. In outline:
as §1

Another assay has as its system M14. The assay is described as follows: Growth inhibition of human M14 cells at 10 uM after 48 hrs by SRB assay. Particulars: M14, 48 h, read-out: GI. The method in brief:
as §1

The subject of the next assay is OVCAR-4. The assay is described as follows: Growth inhibition of human OVCAR4 cells at 10 uM after 48 hrs by SRB assay. The conditions noted are these: OVCAR-4, 48 h, read-out: GI. In outline:
as §1

The subject of a further assay is LOX IMVI. Briefly: Growth inhibition of human LOXIMVI cells at 10 uM after 48 hrs by SRB assay. Particulars: read-out: GI. In outline: as §1
For the next assay, the system named is SF-539. Briefly: Growth inhibition of human SF539 cells at 10 uM after 48 hrs by SRB assay. The conditions noted are these: SF-539, 48 h, read-out: GI. The method in brief: as §1
For another assay, the system named is OVCAR-8. The assay is described as follows: Growth inhibition of human OVCAR8 cells at 10 uM after 48 hrs by SRB assay. Particulars: OVCAR-8, 48 h, read-out: GI. The method in brief: as §1
Another assay concerns A549. Briefly: Growth inhibition of human A549 cells at 10 uM after 48 hrs by SRB assay. The conditions noted are these: A549, 48 h, read-out: GI. The method in brief: as §1
A short description of assay [1]: Growth inhibition of human HCC2998 cells at 10 uM after 48 hrs by SRB assay. The conditions noted are these: HCC 2998, 48 h, read-out: GI. The method in brief:
as §1

The subject of the next assay is RXF 393. The assay is described as follows: Growth inhibition of human RXF393 cells at 10 uM after 48 hrs by SRB assay. The conditions noted are these: RXF 393, 48 h, read-out: GI. In outline:
as §1

A further assay relates to SNB-19. The assay is described as follows: Growth inhibition of human SNB19 cells at 10 uM after 48 hrs by SRB assay. The conditions noted are these: SNB-19, 48 h, read-out: GI. The method in brief:
as §2

The test system of the next assay is SK-MEL-28. Briefly: Growth inhibition of human SK-MEL-28 cells at 10 uM after 48 hrs by SRB assay. Particulars: SK-MEL-28, 48 h, read-out: GI. In outline: as §1
In a further assay the test system is UO-31. The assay is described as follows: Growth inhibition of human UO31 cells at 10 uM after 48 hrs by SRB assay. The conditions noted are these: UO-31, 48 h, read-out: GI. The method in brief: as §2
A further assay concerns SF-268. The assay is described as follows: Growth inhibition of human SF268 cells at 10 uM after 48 hrs by SRB assay. The conditions noted are these: SF-268, 48 h, read-out: GI. The method in brief: as §1
Another assay has as its system UACC-257. The assay is described as follows: Growth inhibition of human UACC257 cells at 10 uM after 48 hrs by SRB assay. The conditions noted are these: UACC-257, 48 h, read-out: GI. In outline: as §2
A further assay deals with SK-MEL-2. The assay is described as follows: Growth inhibition of human SK-MEL-2 cells at 10 uM after 48 hrs by SRB assay. Particulars: SK-MEL-2, 48 h, read-out: GI. The method in brief:
as §1

The test system of the next assay is TK-10. The assay is described as follows: Growth inhibition of human TK10 cells at 10 uM after 48 hrs by SRB assay. Particulars: TK-10, 48 h, read-out: GI. In outline:
as §2

In the case of `O=c1c2cccc3c(Nc4c(F)cccc4F)ccc(c32)c2nc3ccccc3n12`, the inhibition of growth at 10 µM in the assay on MOLT-4 is 25.9%; with SR it was 78.5%; in the assay on HT-29, < 20%; in the assay on Hs-578T, < 20%; in the assay with COLO 205, < 20%; with MCF7 it was 79.6%. For the same compound, the inhibition of growth at 10 µM is < 20% in the assay on OVCAR-3; < 20% in the assay with A498; 46.6% in the assay on IGROV-1; < 20% in the assay with Malme-3M; < 20% in the assay with M14; < 20% in the assay with OVCAR-4. For the same compound, the inhibition of growth at 10 µM was < 20% with LOX IMVI; < 20% in the assay on SF-539; < 20% in the assay with OVCAR-8; < 20% in the assay on A549; 27.3% in assay [1]; < 20% in the assay on RXF 393. Moreover, the inhibition of growth at 10 µM with SNB-19 was < 20%; in the assay with SK-MEL-28, < 20%; in the assay on UO-31, 49.4%; with SF-268 it was < 20%.
With `O=c1c2cccc3c(NCCO)ccc(c32)c2nc3ccccc3n12`, the inhibition of growth at 10 µM in the assay with MOLT-4 was < 20%; in the assay on HT-29 it was < 20%; in the assay on Hs-578T, < 20%; in the assay with COLO 205, < 20%; in the assay with MCF7 it was 57.5%; in the assay on UACC-257, < 20%. The inhibition of growth at 10 µM in the assay on OVCAR-3 is < 20%; in the assay on A498, 32.9%; in the assay on IGROV-1 it was 63.5%; in the assay on Malme-3M it was < 20%; with M14, < 20%; in the assay on OVCAR-4 it was < 20%. Further, the inhibition of growth at 10 µM in the assay with LOX IMVI, with SK-MEL-2, with SF-539, in the assay with OVCAR-8, in the assay on TK-10 and with A549 was < 20% throughout. Besides, the inhibition of growth at 10 µM in assay [1] is < 20%; in the assay with RXF 393, < 20%; in the assay on SNB-19, < 20%; in the assay on SK-MEL-28, < 20%; in the assay with UO-31, 38.3%; in the assay on SF-268 it was < 20%.
On to `CCCCNc1ccc2c3c1cccc3c(=O)n1c3ccccc3nc21`, for which the inhibition of growth at 10 µM with MOLT-4 is 30.6%; in the assay on SR, 84.4%; in the assay on HT-29, < 20%; with Hs-578T, < 20%; with COLO 205 it was < 20%; with MCF7, 89.7%. Further, the inhibition of growth at 10 µM with OVCAR-3 is < 20%; in the assay on A498, < 20%; with IGROV-1, 58.2%; with Malme-3M, < 20%; in the assay on M14, < 20%; with OVCAR-4, < 20%. Also, the inhibition of growth at 10 µM with LOX IMVI was 24.1%; in the assay with SF-539, < 20%; in the assay on OVCAR-8, < 20%; in the assay on TK-10 it was 29.8%; with A549, 23.4%; in [1], 26%. Besides, the inhibition of growth at 10 µM in the assay on RXF 393 was < 20%; with SNB-19, < 20%; in the assay with SK-MEL-28 it was < 20%; in the assay on UO-31 it was 41.4%; in the assay with SF-268, < 20%.
Take `O=c1c2cccc3c(Nc4ccc(F)cc4)ccc(c32)c2nc3ccccc3n12`: the inhibition of growth at 10 µM in the assay with MOLT-4 is < 20%; with HT-29, < 20%; in the assay on Hs-578T, 26.4%; in the assay with COLO 205, < 20%; in the assay with MCF7, 89.9%; in the assay with UACC-257 it was < 20%. Moreover, the inhibition of growth at 10 µM in the assay on OVCAR-3 was < 20%; with A498, 33.8%; in the assay with Malme-3M, < 20%; with M14 it was < 20%; in the assay on OVCAR-4, 24%; in the assay on LOX IMVI, < 20%. Also, the inhibition of growth at 10 µM in the assay on SK-MEL-2 was < 20%; with SF-539, < 20%; in the assay on OVCAR-8 it was < 20%; in the assay with TK-10, 24.7%; in the assay on A549, < 20%; in assay [1] it was 23.9%. Further, the inhibition of growth at 10 µM is < 20% in the assay with RXF 393; 22.4% with SNB-19; < 20% in the assay with SK-MEL-28; 50.8% with UO-31; < 20% in the assay with SF-268.
With `O=c1c2cccc3c(NC4CCCCC4)ccc(c32)c2nc3ccccc3n12`, the inhibition of growth at 10 µM in the assay with MOLT-4 was 50.2%; in the assay with SR, 98.9%; in the assay on HT-29, 23.1%; with Hs-578T, < 20%; with COLO 205, 24.4%; in the assay on MCF7 it was 86.5%. The inhibition of growth at 10 µM was < 20% in the assay with OVCAR-3; < 20% in the assay with A498; 58.8% in the assay on IGROV-1; < 20% in the assay with Malme-3M; < 20% in the assay with M14; < 20% in the assay on OVCAR-4. The inhibition of growth at 10 µM was 26.6% in the assay with LOX IMVI; < 20% with SF-539; < 20% in the assay on OVCAR-8; 22.6% in the assay on TK-10; 33.5% in the assay with A549; 48.3% in [1]. Further, the inhibition of growth at 10 µM in the assay on RXF 393 was < 20%; in the assay on SNB-19 it was < 20%; in the assay on SK-MEL-28 it was < 20%; in the assay with UO-31, 58.6%; in the assay with SF-268, < 20%.
Turning to `O=c1c2cccc3c(Nc4ccccn4)ccc(c32)c2nc3ccccc3n12`, the inhibition of growth at 10 µM in the assay with MOLT-4 was 38.2%; with SR it was 29.8%; in the assay on HT-29 it was 35.4%; in the assay on Hs-578T, < 20%; in the assay on COLO 205, 29%; with MCF7, 71.3%. In addition, the inhibition of growth at 10 µM in the assay with OVCAR-3 was 30%; with A498 it was < 20%; in the assay on IGROV-1, 43.4%; with Malme-3M, < 20%; in the assay on M14, < 20%; with OVCAR-4 it was 30.9%. The inhibition of growth at 10 µM is 30.4% with LOX IMVI; < 20% in the assay with SF-539; 24.6% in the assay with OVCAR-8; 34.2% in the assay with TK-10; 29.1% in the assay on A549; 31.5% in [1]. Besides, the inhibition of growth at 10 µM in the assay with RXF 393 was < 20%; in the assay with SNB-19, < 20%; in the assay on SK-MEL-28, < 20%; with UO-31, 53.5%; with SF-268 it was < 20%.
